Assays:
[1] = system: A/Puerto Rico/8/34 (H1N1) influenza virus; assay: Cell protection assay, influenza virus in MDCK cells; assay type: cell-based, influenza virus A/PR/8/34 (H1N1)
Coxsackie B3 virus = assay: Cell protection assay, Coxsackie B3 virus in Vero cells; assay type: cell-based, coxsackievirus B3
Method in brief: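 Confluent Vero monolayers given test compound, infected with Coxsackie B3 (m.o.i. 0.01), held 48 h at 36 °C, 5% CO2. Viability read by MTT (OD 540 nm) against virus-only wells; IC50 is 50% cell protection. […] SI = CC50/IC50.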

Row | SMILES | antiviral activity against influenza virus A/PR/8/34 (H1N1), in words [1] | antiviral activity against Coxsackie B3 virus, in words (Coxsackie B3 virus)
1 | O=c1[nH]c(=O)n(CCCc2cn([C@@H]3O[C@H](CO)[C@@H](O)[C@H]3O)nn2)c2ccccc12 [Compound 4h, N1-{[1-(β-D-ribofuranosyl)-1H-1,2,3-triazol-4-yl]propyl}-2,4(1H,3H)-quinazolinedione] | antiviral activity was demonstrated | 
2 | Cc1[nH]c(=O)[nH]c(=O)c1Cc1cn([C@@H]2O[C@H](CO)[C@@H](O)[C@H]2O)nn1 [Compound 8m, 6-Methyl-5-{[1-(β-D-ribofuranosyl)-1H-1,2,3-triazol-4-yl]methyl}-2,4(1H,3H)-pyrimidinedione] | antiviral activity was demonstrated | 
3 | Cc1[nH]c(=O)[nH]c(=O)c1CCCc1cn([C@@H]2O[C@H](CO)[C@@H](O)[C@H]2O)nn1 [Compound 8n, 6-Methyl-5-{[1-(β-D-ribofuranosyl)-1H-1,2,3-triazol-4-yl]propyl}-2,4(1H,3H)-pyrimidine-dione] | antiviral activity was demonstrated | 
4 | Cc1[nH]c(=O)[nH]c(=O)c1CCCCc1cn([C@@H]2O[C@H](CO)[C@@H](O)[C@H]2O)nn1 [Compound 8o, 6-Methyl-5-{[1-(β-D-ribofuranosyl)-1H-1,2,3-triazol-4-yl]butyl}-2,4(1H,3H)-pyrimidinedione] | completely inactive | 
5 | NC(=O)c1ncn([C@@H]2O[C@H](CO)[C@@H](O)[C@H]2O)n1 [Ribavirin, 1-β-D-ribofuranosyl-1,2,4-triazole-3-carboxamide] |  | inactive

From paper PMC7490575 (Molecular Diversity, 2020)
